The source of these data is ChEMBL document CHEMBL1155640, “Guaiane dimers and germacranolide from Artemisia caruifolia” (J Nat Prod, 2000).

Assay [1] addresses Protease (Human immunodeficiency virus 1) (UniProt Q9YQ12). In words: Inhibition of HIV1 protease at 100 ug/mL. The procedure, abridged:
(§1)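 Commercial HIV protease assay kit, with inhibition calculated by a previously reported method. Compounds were screened at 100 µg/mL. IC50 was taken from concentration-dependent inhibition. Acetyl pepstatin served as positive control.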

In assay [2] the target is Protease (Human immunodeficiency virus 1, UniProt Q9YQ12). In words: Inhibition of HIV1 protease. The procedure, abridged: as §1
In assay [3] the test system is Human immunodeficiency virus 1. The assay is described as follows: Antiviral activity against HIV1 in human MT4 cells assessed as inhibition of viral-induced cytopathic effect at 500 ug/mL. In kind it is functional, organism-based.
The subject of assay [4] is Human immunodeficiency virus 1. In words: Antiviral activity against HIV1 in human MT4 cells assessed as inhibition of viral-induced cytopathic effect at 250 ug/mL. In kind it is functional, organism-based.

SMILES strings stand for the structures. Calls of active or inactive are those of the source. The calls are words filed in the database; no cut-off is given here.

Sequence of Protease (Human immunodeficiency virus 1) (Q9YQ12 as listed by the source): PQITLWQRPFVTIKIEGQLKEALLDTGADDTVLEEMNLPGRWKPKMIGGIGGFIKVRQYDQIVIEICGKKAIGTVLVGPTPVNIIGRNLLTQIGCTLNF
Sequence of Protease (Q9YQ12 whole entry): as the sequence (Q9YQ12 as listed by the source) above

For the compound `C/C1=C/[C@H]2OC(=O)[C@H](C)[C@H]2CC[C@]2(C)O[C@H]1C[C@H]2O`, the inhibition in assay [1] amounted to 22%.

`CC1=C2[C@H]3OC(=O)[C@@H](C)[C@@H]3CC[C@](C)(O)[C@@H]2[C@H]2[C@H]3C(=O)[C@H](C)[C@]4([C@@H]3[C@@](C)(O)CC[C@H]3[C@H](C)C(=O)O[C@@H]34)[C@@H]12` [CARUIFOLIN B]: in assay [1], the inhibition is 22%. This compound also gave an IC50 in assay [2] of 293 µM. Moreover, in assay [3], the outcome was Active.

As to `C[C@@H]1C(=O)O[C@@H]2C3=C([C@H]4C(=O)[C@]3(C)[C@@H]3[C@H](O)C5=C([C@H]6OC(=O)[C@@H](C)[C@@H]6CC[C@]5(C)O)[C@@]43C)[C@@](C)(O)CC[C@@H]12`, in assay [1], the inhibition turned out to be 22%.

Take `C=C1[C@@H](O)[C@@H]2[C@H]3[C@H](C(C)=C4[C@H]5OC(=O)[C@@H](C)[C@@H]5CC[C@](C)(O)[C@@H]43)[C@@]13[C@@H]2[C@@](C)(O)CC[C@H]1[C@H](C)C(=O)O[C@@H]13`: the inhibition in assay [1] was 22%.

The compound `CC1=C2[C@H]3OC(=O)[C@@H](C)[C@@H]3CC[C@](C)(O)[C@@H]2[C@H]2[C@@H]3[C@@H]4[C@]5([C@H]6OC(=O)[C@@H](C)[C@@H]6CC[C@]4(C)O[C@@]5(C)[C@H]3O)[C@@H]12` gave an inhibition in assay [1] of 22%.

`CC1=C2[C@H]3OC(=O)[C@H](C)[C@@H]3CC[C@@](C)(O)[C@@H]2[C@H]2[C@H]3C[C@]4(C)O[C@@]5(C)CC[C@H]6[C@H](C)C(=O)O[C@@H]6[C@@]4([C@@H]35)[C@@H]12` registered an inhibition in assay [1] of 22%.

In assay [1], `CC1=C[C@H]2[C@H]3[C@H](C(C)=C4[C@H]5OC(=O)[C@@H](C)[C@@H]5CC[C@](C)(O)[C@@H]43)[C@@]13[C@@H]2[C@@](C)(O)CC[C@H]1[C@H](C)C(=O)O[C@@H]13` yielded an inhibition of 22%. Moreover, in assay [4], the result was Active.

For `CC1=C2[C@H]3OC(=O)[C@@H](C)[C@@H]3CC[C@](C)(O)[C@@H]2[C@H]2[C@H]3C[C@]4(C)O[C@@]5(C)CC[C@H]6[C@H](C)C(=O)O[C@@H]6[C@@]4([C@@H]35)[C@@H]12`, the inhibition in assay [1] turned out to be 22%.
